# Measured values collected from several papers.
# Each line is one published result; the experiments were not run side by side.
# Target: Mitogen-activated protein kinase kinase kinase 11 (MAP3K11, Homo sapiens, UniProt Q16584)
Structure (SMILES),test,conditions,remaining binding
CN(C)c1ncc(F)c(-c2cnn3ncccc23)n1,binding,1 µM,88%
CCCOc1ccc([C@H]2[C@H](C(=O)O)[C@@H](c3ccc4c(c3)OCO4)CN2CC(=O)Nc2c(CC)cccc2CC)cc1,"cell-free assay, competition with immobilised ligand",1 µM,100%
COc1ncc2cc3ccccc3nc2c1C#N,"cell-free assay, competition with immobilised ligand",5 µM,86%
O=C(c1ccc(Nc2ncc(Cl)c(-c3cc4ccccc4s3)n2)cc1)N1CCC(N2CCCC2)CC1,"binding, competition with immobilised ligand",1 µM,11%
c1cnn2ncc(-c3ccnc(N4CCC45COC5)n3)c2c1,binding,1 µM,100%
COc1cnc(Nc2cccc(S(N)(=O)=O)c2)nc1N1CCN(c2ccccc2)CC1,"binding, competition with immobilised ligand",1 µM,76%
CN(c1nccc(-c2cnn3ncccc23)n1)C1CC1,binding,1 µM,100%
O=C(NCC1CCOCC1)c1n[nH]cc1NC(=O)c1c(F)cccc1F,"binding, competition with immobilised ligand",1 µM,100%
CN(CCCC(F)(F)F)c1nccc(-c2cnn3ncccc23)n1,binding,1 µM,75%
c1cncc(-c2cccc(Nc3nccc(NC4CCCCC4)n3)c2)c1,"binding, competition with immobilised ligand",10 µM,30%
FC(F)(F)c1ccc2c(c1)nc(-c1cccnc1)n2C1CC1,"cell-free assay, competition with immobilised ligand",1 µM,100%
N[C@H]1CCN(c2nccc(-c3cnn4ncccc34)n2)C1,binding,1 µM,85%
CN1CCN(c2cnc3c(C4CCN(C(=O)c5ccc(OC(F)(F)F)cc5N)CC4)ncnc3c2)CC1,"cell-free assay, competition with immobilised ligand",1 µM,100%
COc1cnc(Nc2cccc(S(N)(=O)=O)c2)nc1N1CCN(c2ccccc2)C(=O)C1,"binding, competition with immobilised ligand",1 µM,100%
C[C@@H]1CN(c2cc(-c3nn(C)c4ccc(OC5(C)CC5)cc34)ncn2)C[C@H](C)O1,"cell-free assay, competition with immobilised ligand",1 µM,100%
O=C(NCCCN1CCOCC1)c1ccc(Nc2nccc(-c3cc4ccccc4s3)n2)cc1,"binding, competition with immobilised ligand",1 µM,39%
C[C@@]1(Cc2ccc(C#N)cc2)C(=O)N(c2cc(Cl)cc(Cl)c2)c2ncc(C(=O)NC3(c4nc(C5CCC5)no4)CC3)n21,"cell-free assay, competition with immobilised ligand",1 µM,100%
Cc1cnc(Nc2ccc(C(=O)N3CCC(N4CCCC4)CC3)cc2)nc1-c1cc2ccccc2s1,"binding, competition with immobilised ligand",1 µM,13%
Cc1c(NC(=O)c2cc(C(N)=O)nc3cc(F)ccc23)c(C(F)(F)F)nn1Cc1ccc(C#N)cc1,"cell-free assay, competition with immobilised ligand",1 µM,100%
C[C@@H]1CCN(c2nccc(-c3cnn4ncccc34)n2)C1,binding,1 µM,100%
